Measurements reported in ChEMBL document CHEMBL3632558, “Synthesis, antimycobacterial and antibacterial activity of l-[(1R,2S)-2-fluorocyclopropyl]naphthyridone derivatives containing an oxime-functionalized pyrrolidine moiety” (2015).
Values after ≈ are worked out from the molar mass of the structure shown.

Key:
Type in all cases: functional
[1] = system: Escherichia coli; assay: Antibacterial activity against Escherichia coli ATCC 25922 after 18 to 24 hrs
Summary of the method: (§1)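 MIC by standard NCCLS reference procedure (M100-S11); lowest concentration of compound inhibiting visible bacterial growth after incubation at 35 °C for 18–24 h, read as complete inhibition of growth. Ciprofloxacin, levofloxacin and moxifloxacin run alongside as reference agents.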

[2] = system: Staphylococcus aureus; assay: Antibacterial activity against methicillin-sensitive Staphylococcus aureus 14-1 after 18 to 24 hrs; summary of the method: as §1
[3] = system: Staphylococcus epidermidis; assay: Antibacterial activity against methicillin-sensitive Staphylococcus epidermidis 14-2 after 18 to 24 hrs; summary of the method: as §1
[4] = system: Staphylococcus epidermidis; assay: Antibacterial activity against methicillin-resistant Staphylococcus epidermidis 14-21 after 18 to 24 hrs
[5] = system: Escherichia coli; assay: Antibacterial activity against ESBL-positive Escherichia coli 14-1 after 18 to 24 hrs; summary of the method: as §1
[6] = system: Pseudomonas aeruginosa; assay: Antibacterial activity against Pseudomonas aeruginosa 14-14 after 18 to 24 hrs; summary of the method: as §1
[7] = system: Streptococcus pneumoniae; assay: Antibacterial activity against Streptococcus pneumoniae ATCC 19615 after 18 to 24 hrs; summary of the method: as §1
[8] = system: Staphylococcus epidermidis; assay: Antibacterial activity against methicillin-resistant Staphylococcus epidermidis 14-39 after 18 to 24 hrs
[9] = system: Klebsiella pneumoniae; assay: Antibacterial activity against ESBL-positive Klebsiella pneumoniae 14-17 after 18 to 24 hrs; summary of the method: as §1
[10] = system: Enterococcus faecium; assay: Antibacterial activity against Enterococcus faecium 14-5 after 18 to 24 hrs; summary of the method: as §1
[11] = system: Pseudomonas aeruginosa; assay: Antibacterial activity against Pseudomonas aeruginosa 14-15 after 18 to 24 hrs; summary of the method: as §1
[12] = system: Pseudomonas aeruginosa; assay: Antibacterial activity against Pseudomonas aeruginosa 14-9 after 18 to 24 hrs; summary of the method: as §1
[13] = system: Pseudomonas aeruginosa; assay: Antibacterial activity against Pseudomonas aeruginosa 14-19 after 18 to 24 hrs; summary of the method: as §1
[14] = system: Klebsiella pneumoniae; assay: Antibacterial activity against Klebsiella pneumoniae 14-2 after 18 to 24 hrs; summary of the method: as §1
[15] = system: Enterococcus faecium; assay: Antibacterial activity against Enterococcus faecium 14-6 after 18 to 24 hrs; summary of the method: as §1
[16] = system: Staphylococcus aureus; assay: Antibacterial activity against methicillin-resistant Staphylococcus aureus 14-4 after 18 to 24 hrs
[17] = system: Enterococcus faecium; assay: Antibacterial activity against Enterococcus faecium 14-2 after 18 to 24 hrs; summary of the method: as §1
[18] = system: Klebsiella pneumoniae; assay: Antibacterial activity against Klebsiella pneumoniae 14-4 after 18 to 24 hrs; summary of the method: as §1
[19] = system: Mycobacterium tuberculosis; assay: Antimycobacterial activity against Mycobacterium tuberculosis H37Rv ATCC 27294 by alamar blue assay
Summary of the method: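 Microplate Alamar Blue Assay; MIC is the lowest concentration giving ≥90% reduction in fluorescence relative to the mean of replicate bacterium-only controls. MDR strain 6133 is resistant to isoniazid and rifampicin.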

[20] = system: Enterococcus faecalis; assay: Antibacterial activity against Enterococcus faecalis 14-2 after 18 to 24 hrs; summary of the method: as §1
[21] = system: Staphylococcus epidermidis; assay: Antibacterial activity against methicillin-resistant Staphylococcus epidermidis 14-37 after 18 to 24 hrs
[22] = system: Staphylococcus aureus; assay: Antibacterial activity against methicillin-sensitive Staphylococcus aureus 14-3 after 18 to 24 hrs; summary of the method: as §1
[23] = system: Escherichia coli; assay: Antibacterial activity against Escherichia coli 14-2 after 18 to 24 hrs; summary of the method: as §1
[24] = system: Klebsiella pneumoniae; assay: Antibacterial activity against Klebsiella pneumoniae 14-1 after 18 to 24 hrs; summary of the method: as §1
[25] = system: Pseudomonas aeruginosa; assay: Antibacterial activity against Pseudomonas aeruginosa 14-16 after 18 to 24 hrs; summary of the method: as §1
[26] = system: Staphylococcus aureus; assay: Antibacterial activity against methicillin-resistant Staphylococcus aureus 14-5 after 18 to 24 hrs
[27] = system: Staphylococcus aureus; assay: Antibacterial activity against methicillin-sensitive Staphylococcus aureus 14-2 after 18 to 24 hrs; summary of the method: as §1
[28] = system: Escherichia coli; assay: Antibacterial activity against ESBL-positive Escherichia coli 14-2 after 18 to 24 hrs; summary of the method: as §1
[29] = system: Staphylococcus epidermidis; assay: Antibacterial activity against methicillin-resistant Staphylococcus epidermidis 14-22 after 18 to 24 hrs
[30] = system: Staphylococcus aureus; assay: Antibacterial activity against methicillin-sensitive Staphylococcus aureus 14-4 after 18 to 24 hrs; summary of the method: as §1
[31] = system: Escherichia coli; assay: Antibacterial activity against Escherichia coli 14-1 after 18 to 24 hrs; summary of the method: as §1
[32] = system: Klebsiella pneumoniae; assay: Antibacterial activity against ESBL-positive Klebsiella pneumoniae 14-18 after 18 to 24 hrs; summary of the method: as §1
[33] = system: Pseudomonas aeruginosa; assay: Antibacterial activity against Pseudomonas aeruginosa ATCC 27853 after 18 to 24 hrs; summary of the method: as §1
[34] = system: Staphylococcus aureus; assay: Antibacterial activity against Staphylococcus aureus CMCC 26003 after 18 to 24 hrs; summary of the method: as §1
[35] = system: Klebsiella pneumoniae; assay: Antibacterial activity against ESBL-positive Klebsiella pneumoniae 14-19 after 18 to 24 hrs; summary of the method: as §1
[36] = system: Enterococcus faecium; assay: Antibacterial activity against Enterococcus faecium 14-1 after 18 to 24 hrs; summary of the method: as §1
[37] = system: Klebsiella pneumoniae; assay: Antibacterial activity against Klebsiella pneumoniae 14-3 after 18 to 24 hrs; summary of the method: as §1
[38] = system: Enterococcus faecalis; assay: Antibacterial activity against Enterococcus faecalis 14-1 after 18 to 24 hrs; summary of the method: as §1

## CO/N=C1\CN(c2nc3c(cc2F)c(=O)c(C(=O)O)cn3[C@@H]2C[C@@H]2F)CC1N (stereo partly specified)
[1]
  MIC: 0.25 µg/mL (≈ 0.636 µM)
[2]
  MIC: 32 µg/mL (≈ 81.4 µM)
[3]
  MIC: 128 µg/mL (≈ 325 µM)
[4]
  MIC: 64 µg/mL (≈ 163 µM)
[5]
  MIC: 16 µg/mL (≈ 40.7 µM)
[6]
  MIC: 8 µg/mL (≈ 20.3 µM)
[7]
  MIC: 0.25 µg/mL (≈ 0.636 µM)
[8]
  MIC: 64 µg/mL (≈ 163 µM)
[9]
  MIC: 8 µg/mL (≈ 20.3 µM)
[10]
  MIC: 128 µg/mL (≈ 325 µM)
[11]
  MIC: 8 µg/mL (≈ 20.3 µM)
[12]
  MIC: 8 µg/mL (≈ 20.3 µM)
[13]
  MIC: 8 µg/mL (≈ 20.3 µM)
[14]
  MIC: 128 µg/mL (≈ 325 µM)
[15]
  MIC: > 128 µg/mL
[16]
  MIC: 128 µg/mL (≈ 325 µM)
[17]
  MIC: 128 µg/mL (≈ 325 µM)
[18]
  MIC: 128 µg/mL (≈ 325 µM)
[19]
  MIC90: 0.867 µg/mL (≈ 2.2 µM)
[20]
  MIC: 2 µg/mL (≈ 5.08 µM)
[21]
  MIC: 32 µg/mL (≈ 81.4 µM)
[22]
  MIC: 1 µg/mL (≈ 2.54 µM)
[23]
  MIC: 128 µg/mL (≈ 325 µM)
[24]
  MIC: > 128 µg/mL
[25]
  MIC: 8 µg/mL (≈ 20.3 µM)
[26]
  MIC: 64 µg/mL (≈ 163 µM)
[27]
  MIC: 0.5 µg/mL (≈ 1.27 µM)
[28]
  MIC: > 128 µg/mL
[29]
  MIC: 32 µg/mL (≈ 81.4 µM)
[30]
  MIC: 1 µg/mL (≈ 2.54 µM)
[31]
  MIC: 128 µg/mL (≈ 325 µM)
[32]
  MIC: 8 µg/mL (≈ 20.3 µM)
[33]
  MIC: 4 µg/mL (≈ 10.2 µM)
[34]
  MIC: 0.5 µg/mL (≈ 1.27 µM)
[35]
  MIC: > 128 µg/mL
[36]
  MIC: 128 µg/mL (≈ 325 µM)
[37]
  MIC: > 128 µg/mL
[38]
  MIC: 128 µg/mL (≈ 325 µM)

## NC1CN(c2nc3c(cc2F)c(=O)c(C(=O)O)cn3[C@@H]2C[C@@H]2F)C/C1=N\OCc1ccccc1 (stereo partly specified)
[1]
  MIC: 0.5 µg/mL (≈ 1.07 µM)
[2]
  MIC: 16 µg/mL (≈ 34.1 µM)
[3]
  MIC: 64 µg/mL (≈ 136 µM)
[4]
  MIC: 32 µg/mL (≈ 68.2 µM)
[5]
  MIC: 128 µg/mL (≈ 273 µM)
[6]
  MIC: 32 µg/mL (≈ 68.2 µM)
[7]
  MIC: 0.5 µg/mL (≈ 1.07 µM)
[8]
  MIC: 64 µg/mL (≈ 136 µM)
[9]
  MIC: 32 µg/mL (≈ 68.2 µM)
[10]
  MIC: 128 µg/mL (≈ 273 µM)
[11]
  MIC: 32 µg/mL (≈ 68.2 µM)
[12]
  MIC: 32 µg/mL (≈ 68.2 µM)
[13]
  MIC: 32 µg/mL (≈ 68.2 µM)
[14]
  MIC: > 128 µg/mL
[15]
  MIC: > 128 µg/mL
[16]
  MIC: 32 µg/mL (≈ 68.2 µM)
[17]
  MIC: 64 µg/mL (≈ 136 µM)
[18]
  MIC: > 128 µg/mL
[19]
  MIC90: 1.92 µg/mL (≈ 4.09 µM)
[20]
  MIC: 1 µg/mL (≈ 2.13 µM)
[21]
  MIC: 64 µg/mL (≈ 136 µM)
[22]
  MIC: 0.5 µg/mL (≈ 1.07 µM)
[23]
  MIC: > 128 µg/mL
[24]
  MIC: > 128 µg/mL
[25]
  MIC: 32 µg/mL (≈ 68.2 µM)
[26]
  MIC: 64 µg/mL (≈ 136 µM)
[27]
  MIC: < 0.008 µg/mL
[28]
  MIC: > 128 µg/mL
[29]
  MIC: 32 µg/mL (≈ 68.2 µM)
[30]
  MIC: 1 µg/mL (≈ 2.13 µM)
[31]
  MIC: > 128 µg/mL
[32]
  MIC: 32 µg/mL (≈ 68.2 µM)
[33]
  MIC: 16 µg/mL (≈ 34.1 µM)
[34]
  MIC: < 0.008 µg/mL
[35]
  MIC: > 128 µg/mL
[36]
  MIC: 64 µg/mL (≈ 136 µM)
[37]
  MIC: > 128 µg/mL
[38]
  MIC: 64 µg/mL (≈ 136 µM)
